Assay results from ChEMBL document CHEMBL3421616, “Conformational Restriction Leading to a Selective CB2 Cannabinoid Receptor Agonist Orally Active Against Colitis” (ACS Med Chem Lett, 2015).
Calls of active or inactive are those of the source. No cut-off for these calls is given here.

Columns and labels:
Cannabinoid receptor 2 [1] = target: T1, Cannabinoid receptor 2 (Homo sapiens, UniProt P34972); assay: Displacement of [3H]-CP55940 from human CB2 receptor after 1 hr by scintillation counting analysis
Cannabinoid receptor 1 = Cannabinoid receptor 1 (Homo sapiens, UniProt P21554); assay: Displacement of [3H]-CP55940 from human CB1 receptor after 1 hr by scintillation counting analysis
Cannabinoid receptor 2 [2] = target: T1, Cannabinoid receptor 2; assay: Agonist activity at human CB2 receptor after 1 hr by [35S]-GTPgammaS binding assay; type: functional
MDCK-II = assay: Inhibition of MDR1 in MDCK2 cells at 10 uM after 30 mins by calcein AM uptake assay relative to control; type: cell-based; conditions: Canis lupus familiaris
In short: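 MDR1-MDCKII cells; P-gp function read as cellular calcein AM uptake after 30 min incubation at 37 °C.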

Mus musculus [3] = assay: Anticolitis activity in po dosed TNBS-induced C57Bl6 mouse acute colitis model assessed as reduction of body weight loss administered as qd over 7 days, starting 2 days prior to TNBS challenge measured 5 days post TNBS challenge; type: functional, organism-based
In short: (§1)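 Mice given test article orally in carboxymethyl cellulose once daily at 0.1, 1 or 10 mg/kg for 7 days, beginning 2 days before TNBS colitis induction; vehicle-only (CMC) controls. Survival followed throughout; body weight loss, semiquantitative macroscopic colon score, histological score and colonic TNFα and IL-1β mRNA assessed at euthanasia 5 days after TNBS. Mean ± SEM, 10 mice per group.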

[4] = Fraction unbound in human plasma after 18 hrs by equilibrium dialysis method; type: ADME, cell-free
In short: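 Plasma protein binding by equilibrium dialysis, 18 h at 37 °C.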

Mus musculus [5] = assay: Anticolitis activity in TNBS-induced C57Bl6 mouse acute colitis model assessed as downregulation of TNF-alpha mRNA expression in colon at 10 mg/kg, po qd administered over 7 days, starting 2 days prior to TNBS challenge measured 5 days post TNBS challenge by real-time PCR analysis; type: functional, organism-based; parameters: dose 10 mg/kg; in short: as §1
Mus musculus [6] = assay: Anticolitis activity in TNBS-induced C57Bl6 mouse acute colitis model assessed as reduction of mortality rate at 0.1 to 10 mg/kg, po qd administered over 7 days, starting 2 days prior to TNBS challenge measured 5 days post TNBS challenge relative to vehicle-treated control; type: functional, organism-based; in short: as §1
Mus musculus [7] = assay: Anticolitis activity in TNBS-induced C57Bl6 mouse acute colitis model assessed as decrease in bowel thickness and areas of ulceration at 10 mg/kg, po qd administered over 7 days, starting 2 days prior to TNBS challenge measured 5 days post TNBS challenge (reference value: 4.9); type: functional
In short: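 Mouse acute colitis induced by TNBS. Compound given orally in carboxymethyl cellulose (CMC) once daily at 0.1, 1 and 10 mg/kg for 7 days, starting 2 days before induction; controls received CMC alone. Mice euthanised 5 days after TNBS. Colon damage graded with a semiquantitative macroscopic score; mean ± SEM of 10 mice per group, compared with vehicle.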

hERG (KCNH2) = hERG (KCNH2) (Homo sapiens, UniProt Q12809); assay: Binding affinity to human ERG expressed in HEK293 cells assessed as inhibition of tail current at 1 uM after 5 to 10 mins by patch-clamp assay relative to control; type: cell-based; conditions: HEK293 cells expressing human ERG
In short: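 hERG-expressing HEK 293 cells, conventional whole-cell patch clamp; compound at 1 μM applied cumulatively for 5–10 min at room temperature; tail current inhibition read.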

Mus musculus [8] = assay: Anticolitis activity in TNBS-induced C57Bl6 mouse acute colitis model assessed as downregulation of IL-1beta mRNA expression in colon at 10 mg/kg, po qd administered over 7 days, starting 2 days prior to TNBS challenge measured 5 days post TNBS challenge by real-time PCR analysis; type: functional, organism-based; parameters: dose 10 mg/kg; in short: as §1
Mus musculus [9] = assay: Anticolitis activity in TNBS-induced C57Bl6 mouse acute colitis model assessed as decrease in degree of inflammation infiltrate, presence of erosion, ulceration, necrosis and depth, surface extension of lesions at 10 mg/kg, po qd administered over 7 days, starting 2 days prior to TNBS challenge measured 5 days post TNBS challenge by Giemsa staining relative to vehicle-treated control; type: functional; parameters: scale not given: the % may be the effect or the level left; in short: as §1
[10] = Permeability across apical to basolateral side in human Caco2 cells at 10 uM after 60 mins; type: ADME, cell-based; conditions: Caco-2, read-out: permeability
[11] = Metabolic stability in human liver microsomes assessed as compound remaining at 1 uM after 60 mins; type: ADME; conditions: read-out: Stability
In short: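 Compound (1 μM) incubated with human liver microsomes (0.3 mg/mL) at 37 °C, sampled at 0 and 60 min; percent remaining reported.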

Mus musculus [12] = assay: Anticolitis activity in po dosed TNBS-induced C57Bl6 mouse acute colitis model assessed as decrease in bowel thickness and areas of ulceration administered as qd over 7 days, starting 2 days prior to TNBS challenge measured 5 days post TNBS challenge; type: functional, organism-based; in short: as §1

T1 sequence (P34972 whole entry): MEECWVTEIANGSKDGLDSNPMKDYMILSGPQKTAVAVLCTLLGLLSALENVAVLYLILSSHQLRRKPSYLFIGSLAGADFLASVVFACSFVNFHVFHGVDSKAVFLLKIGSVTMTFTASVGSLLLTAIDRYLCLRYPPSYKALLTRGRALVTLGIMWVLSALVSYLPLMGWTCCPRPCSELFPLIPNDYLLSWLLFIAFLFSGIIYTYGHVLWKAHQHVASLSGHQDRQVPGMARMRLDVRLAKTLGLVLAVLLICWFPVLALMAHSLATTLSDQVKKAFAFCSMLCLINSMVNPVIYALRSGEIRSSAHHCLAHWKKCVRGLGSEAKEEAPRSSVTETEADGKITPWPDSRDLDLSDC
Sequence of Cannabinoid receptor 1 (P21554 whole entry): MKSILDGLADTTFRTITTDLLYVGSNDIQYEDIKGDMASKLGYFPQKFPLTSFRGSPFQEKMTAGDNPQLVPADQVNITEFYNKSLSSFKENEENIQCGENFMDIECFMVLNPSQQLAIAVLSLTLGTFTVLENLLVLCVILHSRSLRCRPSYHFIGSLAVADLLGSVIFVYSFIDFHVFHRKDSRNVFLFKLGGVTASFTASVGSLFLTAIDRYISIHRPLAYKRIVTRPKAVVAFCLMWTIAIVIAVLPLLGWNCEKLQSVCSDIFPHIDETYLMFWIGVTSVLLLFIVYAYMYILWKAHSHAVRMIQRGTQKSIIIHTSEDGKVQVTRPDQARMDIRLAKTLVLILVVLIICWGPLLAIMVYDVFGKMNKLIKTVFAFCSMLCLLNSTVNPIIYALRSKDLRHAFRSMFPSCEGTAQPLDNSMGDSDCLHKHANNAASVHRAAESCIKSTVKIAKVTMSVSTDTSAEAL
Sequence of hERG (KCNH2) (Q12809 whole entry): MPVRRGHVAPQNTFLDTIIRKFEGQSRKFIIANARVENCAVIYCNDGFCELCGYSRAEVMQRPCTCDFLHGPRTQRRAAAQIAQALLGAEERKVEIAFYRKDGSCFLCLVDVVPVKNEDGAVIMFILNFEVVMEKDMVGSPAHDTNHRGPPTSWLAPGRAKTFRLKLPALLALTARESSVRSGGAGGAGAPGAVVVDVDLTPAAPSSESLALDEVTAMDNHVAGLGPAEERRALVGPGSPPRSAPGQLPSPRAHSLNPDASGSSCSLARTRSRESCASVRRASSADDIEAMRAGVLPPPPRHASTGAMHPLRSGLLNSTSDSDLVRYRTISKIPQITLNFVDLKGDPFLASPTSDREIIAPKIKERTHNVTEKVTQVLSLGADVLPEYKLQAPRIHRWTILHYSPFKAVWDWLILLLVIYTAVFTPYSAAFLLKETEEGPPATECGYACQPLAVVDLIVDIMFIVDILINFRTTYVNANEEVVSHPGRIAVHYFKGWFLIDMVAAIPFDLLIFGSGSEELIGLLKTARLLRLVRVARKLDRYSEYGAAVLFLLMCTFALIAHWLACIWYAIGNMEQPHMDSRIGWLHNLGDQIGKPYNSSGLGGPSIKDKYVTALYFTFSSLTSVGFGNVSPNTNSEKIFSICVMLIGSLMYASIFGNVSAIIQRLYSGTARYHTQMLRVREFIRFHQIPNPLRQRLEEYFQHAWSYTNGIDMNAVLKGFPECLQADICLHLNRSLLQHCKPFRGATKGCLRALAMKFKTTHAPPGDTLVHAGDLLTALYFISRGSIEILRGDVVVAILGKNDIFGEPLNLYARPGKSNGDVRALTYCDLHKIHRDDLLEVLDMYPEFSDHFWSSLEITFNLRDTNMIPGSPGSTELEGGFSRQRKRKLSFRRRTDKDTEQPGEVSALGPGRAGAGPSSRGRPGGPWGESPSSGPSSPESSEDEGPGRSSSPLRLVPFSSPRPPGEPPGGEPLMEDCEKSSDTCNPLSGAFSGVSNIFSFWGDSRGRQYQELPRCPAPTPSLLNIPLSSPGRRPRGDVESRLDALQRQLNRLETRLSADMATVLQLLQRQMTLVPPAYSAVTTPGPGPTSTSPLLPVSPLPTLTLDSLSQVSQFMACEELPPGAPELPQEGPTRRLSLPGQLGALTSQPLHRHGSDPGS

SMILES | Ki (Cannabinoid receptor 2 [1]) | Ki (Cannabinoid receptor 1) | also measured
CCCCCn1c(-c2ccccc2)c2c(=O)n(Cc3ccccc3)nc-2c2ccccc21 | > 3 µM | > 3 µM | –
CCCCCn1c(-c2ccccc2)c2c(=O)n(-c3ccc(OC)cc3)nc-2c2ccccc21 | > 3 µM | > 3 µM | –
CCCCCn1cc2c(=O)n(CCC34CC5CC(CC(C5)C3)C4)nc-2c2ccccc21 | – | > 3 µM | –
CCCCCn1c(-c2ccccc2)c2c(=O)n(-c3cccc(C(F)(F)F)c3)nc-2c2ccccc21 | > 3 µM | > 3 µM | –
CCCCCn1c(-c2ccccc2)c2c(=O)[nH]nc-2c2ccccc21 | > 3 µM | > 3 µM | –
CCCCCn1cc2c(=O)n(CCC3CCCCC3)nc-2c2ccccc21 | – | – | Emax (Cannabinoid receptor 2 [2]): 141%
CCCCCn1cc2c(=O)n(-c3cccc(C(F)(F)F)c3)nc-2c2ccccc21 | 0.0292 µM | > 3 µM | –
CCCCCn1cc2c(=O)n(-c3ccccc3)nc-2c2ccccc21 | 1.36 µM | > 3 µM | –
CCCCCn1cc2c(=O)n(CC34CC5CC(CC(C5)C3)C4)nc-2c2ccccc21 | – | > 3 µM | inhibition (MDCK-II): 30.6%; Activity (Mus musculus [3]): Dose-dependent effect; fraction unbound at 18 h [4]: < 1; Emax (Cannabinoid receptor 2 [2]): 163%; Activity (Mus musculus [5]): inactive; Activity (Mus musculus [6]): Active; fold change (FC) (Mus musculus [7]): 1.7; inhibition at 1 µM (hERG (KCNH2)): 35.5%; Activity (Mus musculus [8]): Active; Activity (Mus musculus [9]): 65%; Papp A→B at 1 h, 10 µM [10]: 0.8 ×10⁻⁶ cm/s; remaining at 1 h, 1 µM [11]: 64%; Activity (Mus musculus [12]): Dose-dependent effect
CCCCCn1cc(C(=O)NCC23CC4CC(CC(C4)C2)C3)c(=O)c2ccccc21 | 0.0216 µM | > 3 µM | –
CCCCCn1cc2c(=O)n(CCCc3ccccc3)nc-2c2ccccc21 | > 3 µM | > 3 µM | –
CCCCCn1cc(C(=O)NC23CC4CC(CC(C4)C2)C3)c(=O)c(-c2ccncc2)c1C | – | > 1 µM | –
CCCCCn1cc2c(=O)n(C3CCCCC3)nc-2c2ccccc21 | – | – | Emax (Cannabinoid receptor 2 [2]): 160%
CCCCCn1cc2c(=O)n(-c3ccc(OC)cc3)nc-2c2ccccc21 | > 3 µM | > 3 µM | –
CCCCCn1cc2c(=O)n(CC3CCCCC3)nc-2c2ccccc21 | – | – | Emax (Cannabinoid receptor 2 [2]): 149%
CCCCCn1c(-c2ccccc2)c2c(=O)n(-c3ccccc3)nc-2c2ccccc21 | > 3 µM | > 3 µM | –
CCCCCn1c(-c2ccccc2)c2c(=O)n(CCCc3ccccc3)nc-2c2ccccc21 | > 3 µM | > 3 µM | –
